Experimental data: ChEMBL document CHEMBL4732120, “Discovery of novel PARP/PI3K dual inhibitors with high efficiency against BRCA-proficient triple negative breast cancer” (Eur J Med Chem, 2021)

Experiments:
[1] = molecular target: Phosphatidylinositol 4,5-bisphosphate 3-kinase catalytic subunit alpha isoform (Homo sapiens, UniProt P42336); assay: Inhibition of PI3Kalpha (unknown origin)
Method in brief: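 PARP-1 and PI3Kα enzyme inhibition. IC50 taken from dose-response curves and given as mean ± SD of three independent experiments.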

[2] = Toxicity in Sprague-Dawley rat assessed as death at 1000 mg/kg, po administered as single dose; type: organism-based; details: in vivo
Method in brief: (§1)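 Sprague-Dawley rats, n = 6 (3 male, 3 female), given a single oral dose of 1000 mg/kg. Deaths and body-weight change were recorded to estimate the maximum tolerated dose.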

[3] = Toxicity in Sprague-Dawley rat assessed as change in body weight at 1000 mg/kg, po administered as single dose measured on day 4 (reference value: 280 +/- 12 g); type: organism-based; details: in vivo, 96 h, time 4 day
[4] = Toxicity in […] cells xenografted BALB/c mouse assessed as mortality at 50 mg/kg, ip administered every two days for 34 days; type: organism-based; details: in vivo, 816 h, time 34 day
MDA-MB-468 [5] = assay: Induction of apoptosis in human MDA-MB-468 cells assessed as early apoptotic cells at 1 uM measured after 72 hrs by Annexin V-FITC/propidium iodide staining based flow cytometry (reference value: 3.88%); type: functional
[6] = Toxicity in MDA-MB-468 cells xenografted BALB/c mouse assessed as change in body weight at 50 mg/kg, ip administered every two days for 34 days measured at 2 days interval during compound dosing; details: in vivo, 816 h
[7] = Toxicity in Sprague-Dawley rat administered as single oral dose; details: in vivo; method in brief: as §1
[8] = Apparent permeability across apical to basolateral side in human Caco2 cells at 5 uM measured after 120 mins; type: ADME, cell-based; details: Caco-2
Method in brief: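 Bidirectional permeability run, apical-to-basolateral and basolateral-to-apical. Test compound at 5 µM, incubated 120 min. Papp (10^-6 cm/s), recovery (%) and efflux ratio reported as the mean of two experiments.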

[9] = Intrinsic clearance in human liver microsomes measured after 1 hr; type: ADME, Microsome; details: read-out: CLH
Method in brief: (§2)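 Compound incubated 1 h with mouse, rat, dog, monkey or human liver microsomes. Derived values were the elimination rate constant k, the elimination half-life T1/2 and the intrinsic clearance CLint.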

[10] = Elimination rate constant in human liver microsomes measured after 1 hr; type: ADME, Microsome; method in brief: as §2
MDA-MB-468 [11] = assay: Induction of apoptosis in human MDA-MB-468 cells assessed as viable cells at 1 uM measured after 72 hrs by Annexin V-FITC/propidium iodide staining based flow cytometry (reference value: 95.2%); type: functional; details: read-out: Activity
[12] = Elimination half life in mouse liver microsomes measured after 1 hr; type: ADME, Microsome; details: read-out: beta t1/2; method in brief: as §2

Phosphatidylinositol 4,5-bisphosphate 3-kinase catalytic subunit alpha isoform, sequence (P42336 whole entry, canonical isoform): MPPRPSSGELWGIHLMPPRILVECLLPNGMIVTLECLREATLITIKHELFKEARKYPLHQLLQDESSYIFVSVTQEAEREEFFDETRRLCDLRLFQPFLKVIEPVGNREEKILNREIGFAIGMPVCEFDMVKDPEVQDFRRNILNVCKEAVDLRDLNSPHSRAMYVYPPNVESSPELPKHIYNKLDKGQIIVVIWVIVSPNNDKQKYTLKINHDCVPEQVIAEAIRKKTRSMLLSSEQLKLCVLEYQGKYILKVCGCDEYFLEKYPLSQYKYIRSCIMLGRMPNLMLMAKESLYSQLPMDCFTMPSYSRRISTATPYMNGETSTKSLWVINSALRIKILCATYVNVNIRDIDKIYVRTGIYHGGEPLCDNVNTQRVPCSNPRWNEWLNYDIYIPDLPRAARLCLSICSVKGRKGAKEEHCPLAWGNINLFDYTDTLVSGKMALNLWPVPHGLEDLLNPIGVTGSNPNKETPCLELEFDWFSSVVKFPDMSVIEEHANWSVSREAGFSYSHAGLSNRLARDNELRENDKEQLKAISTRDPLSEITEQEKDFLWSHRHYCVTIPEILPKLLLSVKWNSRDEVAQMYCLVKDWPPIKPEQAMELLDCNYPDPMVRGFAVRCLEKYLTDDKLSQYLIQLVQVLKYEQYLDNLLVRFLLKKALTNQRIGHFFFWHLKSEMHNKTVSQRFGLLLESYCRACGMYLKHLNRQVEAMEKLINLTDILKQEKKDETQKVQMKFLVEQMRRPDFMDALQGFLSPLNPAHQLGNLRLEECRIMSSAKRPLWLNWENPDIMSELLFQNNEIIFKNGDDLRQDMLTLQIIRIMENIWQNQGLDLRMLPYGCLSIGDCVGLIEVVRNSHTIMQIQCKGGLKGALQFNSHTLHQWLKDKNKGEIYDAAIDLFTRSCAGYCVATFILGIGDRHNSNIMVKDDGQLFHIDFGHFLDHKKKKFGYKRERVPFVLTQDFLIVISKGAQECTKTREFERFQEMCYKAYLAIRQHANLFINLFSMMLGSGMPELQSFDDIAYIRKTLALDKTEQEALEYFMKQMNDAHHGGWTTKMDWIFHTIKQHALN

NC(=O)c1cccc2cc(C(=O)N3CCN(c4nc(-c5cnc(NC(=O)CN6CCOCC6)cc5C(F)(F)F)nc(N5CCOCC5)n4)CC3)oc12
IC50 [1]: 64 nM | Activity [2]: Non-Toxic | Activity [3]: 272 g | Activity [4]: Non-Toxic | Activity (MDA-MB-468 [5]): 15.8% | Activity [6]: Non-Toxic | MTD [7]: > 1000 mg/kg | Papp A→B at 2 h, 5 µM [8]: 8.42 ×10⁻⁶ cm/s | microsomal CLint [9]: 14.7 µL/min/mg | k el at 1 h [10]: 0.000122 s⁻¹ | viability at 1 µM (MDA-MB-468 [11]): 67.2% | half-life [12]: 17.4 min
